# An excerpt weighted towards active compounds, which were near 1.7% of everything screened.
# LMPTP block: blocks human LMPTP phosphatase | P24666 | recombinant LMPTP-A, OMFP fluorogenic substrate, fluorescence intensity | inhibition, % at 20 µM | 360,000 compounds, 0.22% hits;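 active = compounds that cut the enzyme signal by at least half of the control window in the single-dose screen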;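 note: plate controls were DMSO wells with enzyme plus substrate for no effect and substrate without enzyme for full effect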
#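 Test system: LMPTP-A, protein tyrosine phosphatase of low molecular weight; Input: 0.625 nM enzyme; Incubation: 50 min dark incubation at room temperature; Signal: endpoint fluorescence intensity from OMFP dephosphorylation; Read-out basis: % inhibition versus control wells.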
# STEP block: STEP (human) phosphatase inhibition; P54829; recombinant STEP, OMFP fluorogenic substrate, fluorescence; inhibition, % at 20 µM; 360,000 compounds, 0.25% hits; AID 588621;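 active = inhibition at 20 µM, scaled per plate between control wells, above about 37%, limit read from the data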;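 note: 0% = DMSO with enzyme and substrate and 100% = substrate only without enzyme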
# Target sequence (P54829 whole entry, looked up): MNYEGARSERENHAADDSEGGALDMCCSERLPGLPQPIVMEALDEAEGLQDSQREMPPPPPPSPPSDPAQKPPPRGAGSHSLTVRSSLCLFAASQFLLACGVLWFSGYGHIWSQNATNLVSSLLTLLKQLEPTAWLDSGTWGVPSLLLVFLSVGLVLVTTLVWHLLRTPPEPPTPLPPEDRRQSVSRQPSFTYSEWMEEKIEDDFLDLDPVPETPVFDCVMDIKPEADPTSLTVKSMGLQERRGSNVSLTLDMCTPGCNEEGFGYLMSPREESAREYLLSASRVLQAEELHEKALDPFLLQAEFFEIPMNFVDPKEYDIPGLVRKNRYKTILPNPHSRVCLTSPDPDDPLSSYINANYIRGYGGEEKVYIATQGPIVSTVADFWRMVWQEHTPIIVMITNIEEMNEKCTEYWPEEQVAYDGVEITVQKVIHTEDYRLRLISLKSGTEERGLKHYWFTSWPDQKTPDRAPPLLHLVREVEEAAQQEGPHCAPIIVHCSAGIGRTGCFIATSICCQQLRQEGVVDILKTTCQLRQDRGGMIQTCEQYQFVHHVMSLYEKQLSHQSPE
#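 material = STEP tyrosine phosphatase | reagent = fluorogenic phosphatase substrate OMFP at 25 µM final | doses = single compound dose of 20 µM, 1% DMSO final | schedule = 20 min reaction, room temperature, in the dark | measured by = fluorescence, 480/540 nm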
# Scp1 inh: Scp-1 (human) phosphatase inhibition; inhibition, % at 20 µM; Recombinant Scp1, phosphopeptide, malachite green phosphate absorbance; Q9GZU7; 340,000 compounds, 0.88% hits;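 active = inhibition above about 50% at 20 µM, limit read from the data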;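 note: plate controls were DMSO wells with enzyme for no effect and wells lacking enzyme for full effect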
#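 Material – SCP-1 phosphatase catalytic domain, residues 76-261 · Buffer or medium – Acidic Tris acetate buffer with magnesium and detergent · Also added – Phospho 17-mer peptide substrate · Compound – single 20 µM dose, 1% DMSO · Times – 45 min room-temperature reaction, 5 min colour, 30 min stabiliser · Technique – Phosphate-binding colour reagent, absorbance read at 630 nm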
# SUMO1 PPI mod: modulators of human SUMO1-mediated protein-protein interactions; P63165; SUMO1 binding to a labelled peptide, TR-FRET, 1 h; inhibition, % at 20 µM; 360,000 compounds, 0.33% hits; AID 602429; in the data active = inhibition above about 37%
# DNMT1 block: blocks human DNA methyltransferase DNMT1; P26358; DNMT1 molecular beacon, Hinp1I cleavage, fluorescence; 360,000 compounds, 0.83% hits; inhibition (reported as % activation of signal), % at 10 µM; in the data active = inhibition above about 50%
# Starred values were filed as active, the others as inactive; / = no result given; ! = not active in a repeat.
SMILES,LMPTP block,STEP block,Scp1 inh,SUMO1 PPI mod,DNMT1 block
CC(=O)Nc1ccc(C(=O)Nc2nc(-c3cccnc3)cs2)cc1,6,12,8,60*,-4
CCCOc1ccc(-c2nn(-c3ccccc3)cc2/C=C2\SC(N)=NC2=O)cc1,0,4,-5,11,55*
CCN(CC)c1ccc(/C=C(/C#N)c2nc3ccc(C)cc3[nH]2)c(OC(C)C)c1,16,-48,3,-80,53*
CCOC(=O)[C@H]1[C@H]2COc3ccc(Br)cc3[C@@H]2N2C(=O)c3c(C)cc(C)cc3NC(=O)[C@@]12C,1,0,-6,-1,3
CC1=C(C(=O)N2CCOCC2)CC(CC(=O)NC2CC2)C(=O)N1Cc1ccc(F)cc1 (stereo unspecified),-2,-4,/,0,-2
O=[N+]([O-])c1cc(CN2CCOCC2)c2cccnc2c1O,/,/,66*,/,/
S=c1[nH]nc(-c2cc(-c3ccccc3)n[nH]2)n1/N=C/c1cccc(Cl)c1,10,9,4,88*,5
COc1ccc(Nc2nc(-c3ccc4c(c3)NC(=O)CO4)cs2)cc1,54*,0,1,-4,-26
CCCCNC(=O)c1nc(C2CCNCC2)oc1-c1cccc(C(F)(F)F)c1,60*,/,/,11,/
Cc1[nH]ccc2cc3nc4ccccc4c3cc12,86*,0,/,-34,48
Cc1ccccc1CC(=O)N1CC(C)OC(C)C1 (stereo unspecified),-2,2,-4,7,-2
CN(c1ccccc1)S(=O)(=O)c1ccc(NC(=O)c2nc(S(C)(=O)=O)ncc2Cl)cc1,3,-1,-2,-9,3
COc1ccc(N(CC(=O)NCCSc2ccc(C)cc2)S(=O)(=O)c2ccccc2)c(OC)c1,4,-2,14,6,-3
Cc1ccc2c(c1)C1CN(C)CCC1N2C(=O)COc1ccccc1F (stereo unspecified),0,-1,-13,7,1
Cc1cccc(C)c1-n1nnnc1C1(C)CCC(=O)N1Cc1cccs1 (stereo unspecified),0,/,/,0,/
COc1cc(C)c2c(c1C=O)Oc1c(c(C)c(O)c3c1C(O)OC3=O)OC2=O (stereo unspecified),-9,2,10,78*,-21
CC(=O)Nc1ccc(C(=O)Nc2cccc(-c3cnc4ccccc4n3)c2)cc1,40,15,21,49*,34
CC(C)c1onc(C(=O)NCCc2ccccc2)c1[N+](=O)[O-],-1,0,-4,-6,-2
CC(C)OCCCNc1nc(-c2ccccc2)nc2ccccc12,56*,3,-1,5,6
Cc1ccccc1C(=O)N1CCC(C(N)=O)CC1,-2,2,-6,55*,2
CCC1CCc2c(sc(N)c2C(N)=O)C1 (stereo unspecified),0,0,-8,47*,-7
O=S(=O)(Nc1ccccc1N1CCOCC1)c1c(F)cc(F)cc1Br,1,-3,-3,11,0
COc1ccc(Sc2ccc(/C=C3\C(=O)NN(c4ccccc4)C3=O)o2)cc1,4,8,35,7,56*
Cc1ccc(CNC(=S)NC2CCCCC2)cc1,0,0,4,-8,2
CCCCN(C(=O)CCSc1ccc(F)cc1)c1c(N)n(Cc2ccccc2)c(=O)[nH]c1=O,0,-3,-2,2,-3
SMILES,LMPTP block,STEP block,Scp1 inh,SUMO1 PPI mod,DNMT1 block
CCC(CO)Oc1cc(NC(=O)c2ccccc2C)c2ncn(C(C)C)c2c1 (stereo unspecified),-2,-3,-6,50*,-46
CC(C)(C)S(=O)N1Cc2cc(CO)cc(-c3ccccc3)c2[C@@H]1CCO (stereo partly specified),0,-4,-11,0,-5
O=C(O)c1cc(S(=O)(=O)Nc2ccc(OCc3ccccc3)cc2)ccc1Br,0,0,-15,-2,-3
CC(C)CC(NC(=O)C1CCCCC1)C(=O)NC(C)c1ccccc1 (stereo unspecified),-2,1,-2,2,4
Cc1cccn2c(=O)c(/C=N/O)c(Nc3ccccc3F)nc12,16,2,-11,52*,11
Cc1oc(-c2cc(F)ccc2F)nc1CN1CCC(C(=O)N2CCOCC2)CC1,-1,0,-7,44*,1
CCN(CC)C(=O)c1nc[nH]c1C(=O)O[C@@H](C)c1ccccc1,-1,3,0,-3,1
Cc1ccc(-n2c(=O)[nH]c3c(C(N)=O)nc(C(C)C)nc32)cc1,0,-2,-9,-1,0
COC(=O)c1ccc(NC(=O)Nc2ccc([N+](=O)[O-])cc2)cc1,85*,24,8,0,1
CN1CCN([C@@H]2CS(=O)(=O)N[C@H]2COCc2ccccc2)CC1,-4,-2,/,0,-4
O=C(NCc1ccc(F)cc1)C1(S(=O)(=O)c2ccc(Cl)cc2)CC1,-2,-2,-4,1,-2
Cc1ccc(CNc2nc3c([nH]2)c(=O)n(C)c(=O)n3C)cc1,-1,-8,0,50*,0
CCOC(=O)c1cc(-c2ccc(/C=C3/C(=O)NC(=O)C(C#N)=C3C)o2)ccc1Cl,8,1,81*,12,-5
COc1ccc(C(=O)Nc2ccc3ccccc3c2)cc1OC,3,2,-2,-3,-2
C#CCOCCOCCOCCNc1nc(N2CCN(C(=O)CCCCCCCCCCNC(=O)[C@@H](CCSC)n3cc(CCO)nn3)CC2)nc(N2CCN(C(=O)CCCCCCCCCCNC(=O)[C@H](CCCN=C(N)N)n3cc(C[C@@H](C)CC)nn3)CC2)n1,12,18,43,80*,-106
COc1cccc(C(O)c2ncc(-c3ccccc3OC)[nH]2)c1 (stereo unspecified),-1,-1,/,3,7
COc1ccc(CNc2nc(NCc3ccc(OC)cc3)c3[nH]cnc3n2)cc1,78*,-1,12,3,4

# Assay outcomes from PubChem.
